Legend:
Influenza B virus [1] = test: Antiviral activity against oseltamivir-susceptible zanamivir-, adamantane-resistant Influenza B virus (B/Rochester/01/2001) harboring neuraminidase D198N mutant infected in MDCK cells assessed as inhibition of viral replication after 3 days by microscopic analysis using crystal violet stain; assay type: functional, organism-based
Influenza B virus [2] = test: microbe, parasite or virus in culture; details: B/Memphis/20/96, MDCK, 72 h
Influenza A virus [3] = test: Antiviral activity against Influenza A virus (A/Illinois/10/2009(H1N1)) harboring neuraminidase H275Y mutant infected in MDCK cells from Mill Hill assessed as log reduction in viral titer at 1.6 uM after 24 hrs by immunofluorescent assay; assay type: functional
Outline: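 Yield reduction in MDCK-ATCC or MDCK-Mill Hill cells infected at MOI ∼0.01. Adsorption 1 h at 4°C, washed, then DMEM with 2 μg/ml TPCK-trypsin and drug. At 24 h, supernatants were titrated by immunofluorescent focus assay on MDCK cells with anti-NP monoclonals and FITC secondary. Titres as log10 FFU per 100 μl; detection limit <10 FFU. Quadruplicate, mean ± SD.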

Influenza A virus [4] = test: Antiviral activity against adamantane-resistant zanamivir-,oseltamivir-susceptible Influenza A virus (A/Florida/01/2009(H3N2)) harboring M2 S31N mutant infected in MDCK cells assessed as inhibition of viral replication after 3 days by microscopic analysis using crystal violet stain; assay type: functional, organism-based
Outline: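 Confluent MDCK-ATCC monolayers infected with virus diluted to give 15–45 plaques/well. Adsorption 1 h at 37°C without drug, then washed. Overlaid with 0.8% agarose in MEM containing drug plus TPCK-trypsin: 3 μg/ml for seasonal viruses, 2 μg/ml for 2009 A(H1N1). Incubated 3 days at 37°C, 5% CO2. Ethanol-fixed, crystal violet-stained, plaques counted. EC50 by curve fit; duplicates on three occasions, mean ± SD.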

Influenza A virus [5] = test: Antiviral activity against adamantane-resistant zanamivir-,oseltamivir-susceptible Influenza A virus (A/pdm/New York/18/2009 (H1N1)) harboring M2 V28I, S31N mutant infected in MDCK cells assessed as inhibition of viral replication after 3 days by microscopic analysis using crystal violet stain; assay type: functional, organism-based, Influenza A virus (A/New York/18/2009(H1N1))
Outline: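 Plaque reduction on confluent MDCK-ATCC monolayers: pretitrated virus (15–45 plaques per well) adsorbed 1 h at 37°C without drug, then washed with PBS. Agarose overlay (0.8%, in MEM) with drug added, 3 days at 37°C. Cells fixed with 70% ethanol, stained with crystal violet, plaques counted. EC50 from curve fitting, averaged over three separate experiments in duplicate, ± SD.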

Influenza A virus [6] = test: Antiviral activity against Influenza A virus (A/Illinois/10/2009(H1N1)) harboring neuraminidase H275Y mutant infected in MDCK cells from Mill Hill assessed as inhibition of viral replication after 3 days by microscopic analysis using crystal violet stain; assay type: functional
Influenza A virus [7] = test: Antiviral activity against adamantane-, zanamivir-susceptible oseltamivir-resistant Influenza A virus (A/Florida/21/2008(H1N1)) harboring neuraminidase H274Y mutant infected in MDCK cells assessed as inhibition of viral replication after 3 days by microscopic analysis using crystal violet stain; assay type: functional, organism-based
Outline: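 MDCK-ATCC confluent monolayers infected with pretitrated virus (15–45 plaques per well), 1 h adsorption at 37°C, 5% CO2, without drug. Inoculum removed, PBS wash, then 0.8% agarose overlay in MEM with drug and 3 μg/ml TPCK-trypsin. 3 days at 37°C, ethanol fixation, crystal violet stain, plaques counted. EC50 by curve fit, mean of three experiments in duplicate ± SD.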

## NC(=O)c1nc(F)cnc1O [FAVIPIRAVIR]
Influenza B virus [1]
  EC50: 1.72 µM
Influenza B virus [2]
  EC50: 1.21 µM
Influenza A virus [3]
  log10FFU: 4.5
Influenza A virus [4]
  EC50: 0.45 µM
Influenza A virus [5]
  EC50: 0.89 µM
Influenza A virus [6]
  log10FFU: 5.03
Influenza A virus [7]
  EC50: 1.59 µM

From ChEMBL document CHEMBL1671691 (Antimicrob Agents Chemother, 2010)
